Laboratory results reported in ChEMBL document CHEMBL1153011, “Mechanism of unusual formation of 3-(5-phenyl-3H-[1,2,4]dithiazol-3-yl)chromen-4-ones and 4-oxo-4H-chromene-3-carbothioic acid N-phenylamides and their antimicrobial evaluation” (2009).
Values after ≈ are worked out from the molar mass of the structure shown. Active and inactive are the calls of the source. The calls are words filed in the database; no cut-off is given here.

Columns and labels:
[1] = tested on: Aspergillus niger; test: Antifungal activity against Aspergillus niger MTCC 281 after 24 to 72 hrs by broth dilution method; format: functional
How it was run: (§1)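 Fungi grown at 25 °C on Sabouraud dextrose agar. Compounds dissolved in DMSO (1/10) and tested at several concentrations in Sabouraud dextrose broth in tubes. Conidial suspension at final 1 × 10^5 CFU/ml, with growth and sterility control tubes. […] DMSO negative control; fluconazole positive control.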

[2] = tested on: Escherichia coli; test: Antibacterial activity against Escherichia coli MTCC 119 at 5 x 10^-5 ug/ml after 24 hrs by disk diffusion assay; format: functional; details: MTCC 119, 24 h, read-out: GI
How it was run: (§2)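 Disk diffusion. 100 µl of 4-h nutrient-broth cultures spread on Mueller Hinton agar. Compounds in DMSO (1/10) applied to 8 mm paper disks. After 24 h at 37 °C, growth-inhibition zone diameter measured. DMSO negative control; chloramphenicol and ciprofloxacin positive controls.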

[3] = tested on: Escherichia coli; test: Antibacterial activity against Escherichia coli MTCC 119 at 1 x 10^-4 ug/ml after 24 hrs by disk diffusion assay; format: functional; details: MTCC 119, 24 h, read-out: GI; how it was run: as §2
[4] = tested on: Pseudomonas aeruginosa; test: Antibacterial activity against Pseudomonas aeruginosa MTCC 741 at 2.5 x 10^-5 ug/ml after 24 hrs by disk diffusion assay; format: functional, organism-based; how it was run: as §2
[5] = tested on: Pseudomonas aeruginosa; test: Antibacterial activity against Pseudomonas aeruginosa MTCC 741 at 5 x 10^-5 ug/ml after 24 hrs by disk diffusion assay; format: functional, organism-based; how it was run: as §2
[6] = tested on: Pseudomonas aeruginosa; test: Antibacterial activity against Pseudomonas aeruginosa MTCC 741 at 1 x 10^-4 ug/ml after 24 hrs by disk diffusion assay; format: functional, organism-based; how it was run: as §2
[7] = tested on: Escherichia coli; test: Antibacterial activity against Escherichia coli MTCC 119 after overnight incubation by broth dilution method; format: functional
How it was run: (§3)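 Bacteria grown at 37 °C on nutrient agar. Compounds dissolved in DMSO (1/10) and tested in twofold serial dilutions in Mueller Hinton broth in tubes. Inoculum was a McFarland-standardized suspension, final 5 × 10^5 CFU/ml, with growth and sterility control tubes. Incubation overnight at 37 °C. MIC read by OD600 as the lowest concentration with no turbidity. DMSO negative control; chloramphenicol and ciprofloxacin positive controls.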

[8] = tested on: Pseudomonas aeruginosa; test: Antibacterial activity against Pseudomonas aeruginosa MTCC 741 after overnight incubation by broth dilution method; format: functional; how it was run: as §3
[9] = tested on: Geotrichum candidum; test: Antifungal activity against Geotrichum candidum MTCC 3993 after 24 to 72 hrs by broth dilution method; format: functional; how it was run: as §1
[10] = tested on: Candida albicans; test: Antifungal activity against Candida albicans MTCC 227 after 24 to 72 hrs by broth dilution method; format: functional; how it was run: as §1
[11] = tested on: Candida tropicalis; test: Antifungal activity against Candida tropicalis MTCC 230 after 24 to 72 hrs by broth dilution method; format: functional; how it was run: as §1
[12] = tested on: Shigella flexneri; test: Antibacterial activity against Shigella flexneri MTCC 1457 at 2.5 x 10^-5 ug/ml after 24 hrs by disk diffusion assay; format: functional; details: MTCC 1457, 24 h, read-out: GI; how it was run: as §2
[13] = tested on: Shigella flexneri; test: Antibacterial activity against Shigella flexneri MTCC 1457 at 5 x 10^-5 ug/ml after 24 hrs by disk diffusion assay; format: functional; details: MTCC 1457, 24 h, read-out: GI; how it was run: as §2
[14] = tested on: Shigella flexneri; test: Antibacterial activity against Shigella flexneri MTCC 1457 at 1 x 10^-4 ug/ml after 24 hrs by disk diffusion assay; format: functional; details: MTCC 1457, 24 h, read-out: GI; how it was run: as §2
[15] = tested on: Staphylococcus aureus; test: Antibacterial activity against Staphylococcus aureus MTCC 740 at 2.5 x 10^-5 ug/ml after 24 hrs by disk diffusion assay; format: functional; details: MTCC 740, 24 h, read-out: GI; how it was run: as §2
[16] = tested on: Staphylococcus aureus; test: Antibacterial activity against Staphylococcus aureus MTCC 740 at 5 x 10^-5 ug/ml after 24 hrs by disk diffusion assay; format: functional; details: MTCC 740, 24 h, read-out: GI; how it was run: as §2
[17] = tested on: Staphylococcus aureus; test: Antibacterial activity against Staphylococcus aureus MTCC 740 at 1 x 10^-4 ug/ml after 24 hrs by disk diffusion assay; format: functional; details: MTCC 740, 24 h, read-out: GI; how it was run: as §2
[18] = tested on: Shigella flexneri; test: Antibacterial activity against Shigella flexneri MTCC 1457 after overnight incubation by broth dilution method; format: functional; how it was run: as §3
[19] = tested on: Staphylococcus aureus; test: Antibacterial activity against Staphylococcus aureus MTCC 740 after overnight incubation by broth dilution method; format: functional; how it was run: as §3
[20] = tested on: Escherichia coli; test: Antibacterial activity against Escherichia coli MTCC 119 at 2.5 x 10^-5 ug/ml after 24 hrs by disk diffusion assay; format: functional; details: MTCC 119, 24 h, read-out: GI; how it was run: as §2

SMILES | MIC [1] [µg/mL] | inhibition of growth at 50 pg/mL [2] [%] | inhibition of growth at 0.0001 µg/mL [3] [%] | growth inhibition (GI) [4] | growth inhibition (GI) [5] | growth inhibition (GI) [6] | MIC [7] [µg/mL] | MIC [8] | MIC [9] [µg/mL] | MIC [10] [µg/mL] | MIC [11] [µg/mL] | inhibition of growth at 25 pg/mL [12] [%] | inhibition of growth at 50 pg/mL [13] [%] | inhibition of growth at 0.0001 µg/mL [14] [%] | inhibition of growth at 25 pg/mL [15] [%] | inhibition of growth at 50 pg/mL [16] [%] | inhibition of growth at 0.0001 µg/mL [17] [%] | MIC [18] [µg/mL] | MIC [19] [µg/mL] | inhibition of growth at 25 pg/mL [20] [%]
O=c1c(C(=S)Nc2ccccc2)coc2ccc(F)cc12 | 120 (≈ 401 µM) | 73.8 | 100 | inactive | inactive | inactive | 68 (≈ 227 µM) | inactive | – | – | – | – | – | – | – | – | – | – | – | –
Cc1ccc2occ(C3N=C(c4ccccc4)SS3)c(=O)c2c1 (stereo not given) | 150 (≈ 442 µM) | 30 | 72.5 | inactive | inactive | inactive | 132 (≈ 389 µM) | inactive | 95 (≈ 280 µM) | 60 (≈ 177 µM) | 52 (≈ 153 µM) | 21 | 60.9 | 100 | 35 | 92.7 | 100 | 82 (≈ 242 µM) | 54 (≈ 159 µM) | –
OC(Cn1cncn1)(Cn1cncn1)c1ccc(F)cc1F [FLUCONAZOLE] | 49 (≈ 160 µM) | – | – | – | – | – | – | – | 9 (≈ 29.4 µM) | 24 (≈ 78.4 µM) | 25 (≈ 81.6 µM) | – | – | – | – | – | – | – | – | –
O=C(N[C@H](CO)[C@H](O)c1ccc([N+](=O)[O-])cc1)C(Cl)Cl [CHLORAMPHENICOL] | – | – | – | – | – | – | 2.5 (≈ 7.74 µM) | 2.7 µg/mL (≈ 8.36 µM) | – | – | – | – | – | – | – | – | – | 5.6 (≈ 17.3 µM) | 13.6 (≈ 42.1 µM) | –
O=C(O)c1cn(C2CC2)c2cc(N3CCNCC3)c(F)cc2c1=O [CIPROFLOXACIN] | – | – | – | – | – | – | 1.2 (≈ 3.62 µM) | 1.8 µg/mL (≈ 5.43 µM) | – | – | – | – | – | – | – | – | – | 1.4 (≈ 4.23 µM) | 0.9 (≈ 2.72 µM) | –
O=c1c(C2N=C(c3ccccc3)SS2)coc2cc(Cl)c(F)cc12 (stereo not given) | 90 (≈ 238 µM) | 14 | 30.5 | inactive | inactive | inactive | 350 (≈ 926 µM) | inactive | 5 (≈ 13.2 µM) | 40 (≈ 106 µM) | 28 (≈ 74.1 µM) | 48.3 | 98.5 | 100 | 32.9 | 68.7 | 100 | 52 (≈ 138 µM) | 72 (≈ 191 µM) | –
O=c1c(C2N=C(c3ccccc3)SS2)coc2ccc(F)cc12 (stereo not given) | 50 (≈ 146 µM) | 12.3 | 80.9 | inactive | inactive | inactive | 120 (≈ 349 µM) | inactive | 32 (≈ 93.2 µM) | 30 (≈ 87.4 µM) | 42 (≈ 122 µM) | 28.4 | 62.3 | 100 | – | 23.9 | 48.8 | 80 (≈ 233 µM) | 205 (≈ 597 µM) | –
O=c1c(C(=S)Nc2ccccc2)coc2ccccc12 | 90 (≈ 320 µM) | 85.5 | 100 | inactive | inactive | inactive | 62 (≈ 220 µM) | inactive | – | – | – | – | 55.3 | 100 | 35.6 | 76.2 | 100 | 92 (≈ 327 µM) | 70 (≈ 249 µM) | 38.5
O=c1c(C(=S)Nc2ccccc2)coc2cc(Cl)c(Cl)cc12 | – | 78.3 | 100 | inactive | inactive | inactive | 64 (≈ 183 µM) | inactive | – | 75 (≈ 214 µM) | – | 8.82 | 60.9 | 100 | 3.78 | 90.9 | 100 | 62 (≈ 177 µM) | 55 (≈ 157 µM) | 20.4
O=c1c(C2N=C(c3ccccc3)SS2)coc2ccccc12 (stereo not given) | 90 (≈ 277 µM) | 56.7 | 100 | inactive | inactive | inactive | 88 (≈ 270 µM) | inactive | 32 (≈ 98.3 µM) | 30 (≈ 92.2 µM) | 40 (≈ 123 µM) | 44.3 | 85.5 | 100 | 30.2 | 73.9 | 100 | 58 (≈ 178 µM) | 68 (≈ 209 µM) | 24.8
O=c1c(C(=S)Nc2ccccc2)coc2cc(Cl)ccc12 | 80 (≈ 253 µM) | 42.6 | 87.6 | inactive | inactive | inactive | 115 (≈ 364 µM) | inactive | – | 60 (≈ 190 µM) | 60 (≈ 190 µM) | – | 52.2 | 100 | – | 43.6 | 81 | 96 (≈ 304 µM) | 125 (≈ 396 µM) | –
